Common to all, as to format: functional, cell-based
Assay [1] deals with SK-BR-3. The assay is described as follows: Antiproliferative activity against human SKBR3 cells expressing HER2 after 72 hrs by MTS/PMS assay. Conditions: SK-BR-3, 72 h. The method, boiled down:
(§1)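 Cells kept in Advanced DMEM/F12 (1:1) with non-essential amino acids, 2 mM L-glutamine, penicillin, streptomycin and 10% FBS at 37 °C, 5% CO2. Seeded at 2000/well, attached overnight. Compound added in DMSO across a concentration range (1% DMSO final) for 72 h. Viable cells read by MTS/PMS and normalized to 1% DMSO controls (100%). IC50 taken from separate triplicate experiments.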

Assay [2] deals with MCF7. Description: Antiproliferative activity against human MCF7 cells expressing estrogen receptor after 72 hrs by MTS/PMS assay. Conditions: MCF7, 72 h. In a few lines: as §1
The nature of assay [3]: Antiproliferative activity against human androgen-dependent LNCaP-LN3 cells after 72 hrs by MTS/PMS assay. The conditions noted are these: LNCaP-LN3, 72 h. The method, boiled down: as §1
Assay [4] is described as follows: Antiproliferative activity against human androgen-independent PC3MM2 cells after 72 hrs by MTS/PMS assay. Conditions: PC3MM2, 72 h. In a few lines:
as §1

The subject of assay [5] is B16-F10. The assay is described as follows: Antiproliferative activity against mouse B16F10 cells after 72 hrs by MTS/PMS assay. The conditions noted are these: B16-F10, 72 h. The method, boiled down:
as §1

The subject of assay [6] is SK-MEL-28. Description: Antiproliferative activity against human SK-MEL-28 cells after 72 hrs by MTS/PMS assay. The conditions noted are these: SK-MEL-28, 72 h. The method, boiled down: as §1
The nature of assay [7]: Antiproliferative activity against human MDA1986 cells after 72 hrs by MTS/PMS assay. Conditions: MDA1986, 72 h. In a few lines: as §1
Assay [8] is described as follows: Antiproliferative activity against human JMAR cells after 72 hrs by MTS/PMS assay. The method, boiled down:
as §1

Structures are written as SMILES.

`COc1cccc(-c2cc(C(=O)Nc3cc4ccc(OC5CCC[C@@H](O)[C@H]5O)c(C)c4oc3=O)ccc2OC)c1` (stereo partly drawn): the half-inhibitory concentration (IC50) is above 100 µM in assay [1]; above 100000 nM in assay [2]; 1.58 µM in assay [3]; 4.04 µM in assay [4]; 14.1 µM in assay [5]; 2.94 µM in assay [6]. In addition, the IC50 amounted to 17.9 µM in assay [7] and 13.9 µM in assay [8].

For `COc1cccc(-c2cc(C(=O)Nc3cc4ccc(OC5CC(C)C[C@@H](O)[C@H]5O)c(C)c4oc3=O)ccc2OC)c1` (stereo partly drawn), the IC50 in assay [1] is above 100 µM; in assay [2] it was above 100000 nM; in assay [3], 1.14 µM; in assay [4], 4.09 µM; in assay [5] it was 2.5 µM; in assay [6], 11.4 µM. Besides, the half-maximal inhibitory concentration (IC50) came out at 6.74 µM in assay [7] and 2.73 µM in assay [8].

Regarding `COc1cccc(-c2cc(C(=O)Nc3cc4ccc(O[C@H]5OCCC[C@H]5O)c(C)c4oc3=O)ccc2OC)c1`, the IC50 in assay [1] was above 100 µM; in assay [2], above 100000 nM; in assay [3], 7.34 µM; in assay [5], 10.4 µM; in assay [6], 19.6 µM; in assay [7], 18.8 µM. This compound also gave an IC50 in assay [8] of 3.6 µM.

Consider `COc1cccc(-c2cc(C(=O)Nc3cc4cc(OC)c(OC5CCCN(C)C5)c(C)c4oc3=O)ccc2OC)c1` (stereo not drawn), for which the IC50 in assay [1] was 1.49 µM; in assay [2] it was 1410 nM; in assay [3], 10.5 µM; in assay [4], 6.86 µM; in assay [5], 2.67 µM; in assay [6], 5.86 µM. For the same compound, the figures for the half-inhibitory concentration (IC50) in assay [7] and in assay [8] were 13.2 µM and 19.1 µM, respectively.

Regarding `COc1cccc(-c2cc(C(=O)Nc3cc4ccc(OCCN(C)C)c(C)c4oc3=O)ccc2OC)c1`, the IC50 in assay [1] turned out to be 1.02 µM; in assay [2], 1460 nM; in assay [3], 6.65 µM; in assay [4], 4.17 µM; in assay [5] it was 15.7 µM; in assay [6], 14.7 µM. The IC50 in assay [7] amounted to 17.5 µM; in assay [8], 18.4 µM.

For the compound `COc1cccc(-c2cc(C(=O)Nc3cc4ccc(O[C@@H]5OCCC[C@@H](O)[C@H]5O)c(C)c4oc3=O)ccc2OC)c1`, the half-maximal inhibitory concentration (IC50) in assay [1] was 2.38 µM; in assay [2], above 100000 nM; in assay [3], above 100 µM; in assay [5], above 50 µM; in assay [6] it was 18.5 µM; in assay [7], 22.9 µM. Further, the IC50 in assay [8] amounted to 7.4 µM.

Regarding `COc1cccc(-c2cc(C(=O)Nc3cc4ccc(O[C@@H]5OCC[C@@H](O)[C@H]5O)c(C)c4oc3=O)ccc2OC)c1`, the concentration for half-maximal inhibition (IC50) in assay [1] worked out at 6.23 µM; in assay [2] it was 2560 nM; in assay [3], 3.59 µM; in assay [5], 37.5 µM; in assay [6] it was 14.9 µM; in assay [7] it was 13.4 µM. Also, the concentration for half-maximal inhibition (IC50) in assay [8] worked out at 2.79 µM.

With `COc1cc2cc(NC(=O)c3cc4ccccc4[nH]3)c(=O)oc2c(C)c1OCCCN(C)C`, the concentration for half-maximal inhibition (IC50) came to 0.57 µM in assay [1]; 560 nM in assay [2]; 2.58 µM in assay [4]; 2.03 µM in assay [5]; 1.35 µM in assay [6]; 1.81 µM in assay [7]. This compound also returned a half-maximal inhibitory concentration (IC50) in assay [8] of 2.65 µM.

Regarding `COc1cccc(-c2cc(C(=O)Nc3cc4ccc(O[C@@H]5OC[C@@H](O)[C@H]5O)c(C)c4oc3=O)ccc2OC)c1`, the half-inhibitory concentration (IC50) in assay [1] is 12.5 µM; in assay [2], 37200 nM; in assay [3], 3.65 µM; in assay [5] it was 4.55 µM; in assay [6], 5.74 µM; in assay [7] it was 1.94 µM. In addition, half-maximal inhibition in assay [8] (IC50) was put at 12.6 µM.

Regarding `COc1cccc(-c2cc(C(=O)Nc3cc4ccc(O[C@@H]5OCC[C@H]5O)c(C)c4oc3=O)ccc2OC)c1`, the half-inhibitory concentration (IC50) in assay [1] was above 100 µM; in assay [2], above 100000 nM; in assay [5], 42.7 µM; in assay [6], 18.4 µM; in assay [7], 21.4 µM; in assay [8], 14.9 µM.

In general, IC50 refers to the point on the concentration scale where inhibition reaches its midpoint. High values mean lower potency, low ones higher potency.

The record behind these values is ChEMBL document CHEMBL1795208 (J Med Chem, 2011).
